Laboratory results as given in ChEMBL document CHEMBL5390224, “Design, synthesis, and biological evaluation of a novel series of 1,2,4-oxadiazole inhibitors of SLACK potassium channels: Identification of in vitro tool VU0935685” (Bioorg Med Chem, 2023).
Active and inactive are the calls of the source. The calls are words filed in the database; no cut-off is given here.

Legend:
[1] = Inhibition of human SLACK A934T mutant expressed in HEK293 cells by thallium flux assay; type: cell-based
Summary of the method: (§1)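 Stable monoclonal HEK293 lines (WT or A934T SLACK) plated 20,000 cells/well; loaded 1 h at room temperature with Thallo-AM dye, 1.25 mM probenecid, masking dye, 0.3% Pluronic F-127 in buffer with 2.7 mM RbCl, pH 7.3. Compound preincubated 120 s, then Tl2SO4 stimulus (2.5 mM); fluorescence read 120 s. Concentration–response 1.5 nM–30 μM in half-log steps, ≥3 replicate wells.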

HEK293 [2] = test: Inhibition of wild-type human SLACK expressed in HEK293 cells assessed as efficacy at 30 uM by thallium flux assay relative to control; type: cell-based; summary of the method: as §1
[3] = target: T1, Potassium channel subfamily T member 2 (Homo sapiens) (UniProt Q6UVM3); test: Inhibition of SLICK (unknown origin) expressed in HEK293 cells assessed as efficacy at 30 uM by thallium flux assay relative to control; type: cell-based
T1 sequence (whole entry): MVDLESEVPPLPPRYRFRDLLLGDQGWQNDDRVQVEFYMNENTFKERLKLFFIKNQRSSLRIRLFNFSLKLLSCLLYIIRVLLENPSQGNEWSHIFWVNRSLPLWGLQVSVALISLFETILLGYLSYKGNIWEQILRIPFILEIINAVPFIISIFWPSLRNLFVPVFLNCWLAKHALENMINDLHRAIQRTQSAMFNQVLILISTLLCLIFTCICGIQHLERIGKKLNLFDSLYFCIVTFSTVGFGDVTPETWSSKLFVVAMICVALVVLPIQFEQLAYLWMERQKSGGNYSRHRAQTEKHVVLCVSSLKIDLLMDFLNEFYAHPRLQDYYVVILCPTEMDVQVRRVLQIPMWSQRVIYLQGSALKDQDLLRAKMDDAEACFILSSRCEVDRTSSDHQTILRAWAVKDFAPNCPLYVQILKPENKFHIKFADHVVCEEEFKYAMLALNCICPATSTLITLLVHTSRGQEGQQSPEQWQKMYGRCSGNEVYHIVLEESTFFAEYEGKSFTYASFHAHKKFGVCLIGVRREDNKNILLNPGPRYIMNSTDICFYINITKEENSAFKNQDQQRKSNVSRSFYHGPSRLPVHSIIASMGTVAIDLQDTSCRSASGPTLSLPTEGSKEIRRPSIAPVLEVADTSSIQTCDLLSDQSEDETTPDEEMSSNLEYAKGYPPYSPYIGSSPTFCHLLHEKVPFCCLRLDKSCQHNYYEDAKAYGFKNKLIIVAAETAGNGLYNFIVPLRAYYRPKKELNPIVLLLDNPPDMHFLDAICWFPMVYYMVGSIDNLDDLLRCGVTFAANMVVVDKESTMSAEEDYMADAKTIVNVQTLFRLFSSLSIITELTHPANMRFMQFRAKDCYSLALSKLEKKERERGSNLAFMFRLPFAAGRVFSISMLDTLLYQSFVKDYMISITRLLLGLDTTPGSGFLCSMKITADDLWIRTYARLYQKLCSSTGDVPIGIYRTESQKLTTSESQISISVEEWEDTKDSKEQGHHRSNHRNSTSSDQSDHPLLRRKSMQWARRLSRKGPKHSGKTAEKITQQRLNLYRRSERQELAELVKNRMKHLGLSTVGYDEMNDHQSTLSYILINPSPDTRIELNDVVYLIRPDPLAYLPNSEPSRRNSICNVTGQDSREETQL

CHO = test: Inhibition of wild-type human SLACK expressed in CHO cells assessed as efficacy at 30 uM by whole cell voltage clamp electrophysiology assay; type: cell-based; conditions: Cricetulus griseus
[4] = target: Calcium-activated potassium channel subunit alpha-1 (Homo sapiens) (UniProt Q12791); test: Inhibition of Maxi-K (unknown origin) expressed in HEK293 cells assessed as efficacy at 30 uM by thallium flux assay relative to control; type: cell-based
Chain of Calcium-activated potassium channel subunit alpha-1 (Homo sapiens) (Q12791 whole entry): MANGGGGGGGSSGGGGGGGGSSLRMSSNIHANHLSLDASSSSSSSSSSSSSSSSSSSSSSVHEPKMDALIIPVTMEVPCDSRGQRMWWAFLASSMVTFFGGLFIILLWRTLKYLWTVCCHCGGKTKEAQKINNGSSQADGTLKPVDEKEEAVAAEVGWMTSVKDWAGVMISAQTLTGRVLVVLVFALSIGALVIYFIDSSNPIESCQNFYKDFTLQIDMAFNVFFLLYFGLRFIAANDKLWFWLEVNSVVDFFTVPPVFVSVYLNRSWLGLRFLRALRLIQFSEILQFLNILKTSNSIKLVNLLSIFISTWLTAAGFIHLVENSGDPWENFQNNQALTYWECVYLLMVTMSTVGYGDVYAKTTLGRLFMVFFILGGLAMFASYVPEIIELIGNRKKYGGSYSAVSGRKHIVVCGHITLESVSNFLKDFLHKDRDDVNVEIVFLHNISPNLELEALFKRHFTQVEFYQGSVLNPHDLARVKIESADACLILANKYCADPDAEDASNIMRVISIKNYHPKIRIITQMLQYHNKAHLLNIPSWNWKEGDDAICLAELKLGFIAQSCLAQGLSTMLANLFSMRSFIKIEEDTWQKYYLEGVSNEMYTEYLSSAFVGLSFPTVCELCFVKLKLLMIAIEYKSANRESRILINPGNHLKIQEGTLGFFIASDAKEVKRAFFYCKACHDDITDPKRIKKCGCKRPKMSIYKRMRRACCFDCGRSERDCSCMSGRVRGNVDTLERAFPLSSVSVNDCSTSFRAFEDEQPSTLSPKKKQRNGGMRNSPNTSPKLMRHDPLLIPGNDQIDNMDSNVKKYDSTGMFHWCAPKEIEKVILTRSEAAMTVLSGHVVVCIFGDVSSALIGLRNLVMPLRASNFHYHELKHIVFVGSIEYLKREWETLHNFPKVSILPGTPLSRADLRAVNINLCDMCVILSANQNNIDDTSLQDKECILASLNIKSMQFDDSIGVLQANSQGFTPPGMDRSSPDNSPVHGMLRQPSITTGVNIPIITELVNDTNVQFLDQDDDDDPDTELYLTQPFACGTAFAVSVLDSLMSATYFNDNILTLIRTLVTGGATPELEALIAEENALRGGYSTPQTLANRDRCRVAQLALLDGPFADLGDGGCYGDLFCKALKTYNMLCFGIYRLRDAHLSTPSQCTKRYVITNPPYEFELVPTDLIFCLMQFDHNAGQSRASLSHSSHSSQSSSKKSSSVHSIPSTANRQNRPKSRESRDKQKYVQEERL

[5] = Inhibition of wild-type human SLACK expressed in CHO cells by whole cell voltage clamp electrophysiology assay; type: cell-based; conditions: Cricetulus griseus
Summary of the method: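 Automated whole-cell patch clamp at room temperature. External (mM): NaCl 105, KCl 4, MgCl2 1, CaCl2 5, HEPES 10, NMDG-Cl 40, pH 7.4. Internal: NaCl 70, KF 70, KCl 10, EGTA 5, HEPES 5, pH 7.2. Concentrations 0.125–30 μM in half-log steps, ≥3 cells per series.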

[6] = Plasma protein binding in mouse assessed as unbound fraction by equilibrium dialysis method; type: ADME, cell-free
Summary of the method: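 Equilibrium dialysis, 12–14 K MWCO cellulose membrane: plasma spiked to 5 μM final versus 25 mM phosphate buffer pH 7.4, 6 h at 37 °C, shaking 200 rpm. Both sides matrix-matched, acetonitrile extraction with internal standard, LC/MS/MS quantitation. Triplicate.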

[7] = target: T2, Potassium channel subfamily T member 2 (Homo sapiens, UniProt Q6UVM3); test: Inhibition of SLICK (unknown origin) expressed in HEK293 cells by thallium flux assay; type: cell-based
T2 sequence (Q6UVM3 whole entry): T1 sequence (whole entry)

HEK293 [8] = test: Inhibition of human SLACK A934T mutant expressed in HEK293 cells assessed as efficacy at 30 uM by thallium flux assay relative to control; type: cell-based; summary of the method: as §1
[9] = target: Calcium-activated potassium channel subunit alpha-1 (Homo sapiens) (UniProt Q12791); test: Inhibition of Maxi-K (unknown origin) expressed in HEK293 cells by thallium flux assay; type: cell-based
[10] = Metabolic stability in mouse liver microsomes assessed as compound remaining measured after 10 min in presence of NADPH; type: ADME, Microsome
Summary of the method: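 Mouse liver microsomes (0.5 mg/mL) with compound (5 μM) preincubated 5 min at 37 °C in 100 mM potassium phosphate, pH 7.4. Reaction started with NADPH (1 mM) plus MgCl2 (3 mM). Samples at 0 and 10 min quenched in cold acetonitrile with internal standard; percent remaining by LC/MS/MS.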

[11] = Activation of wild-type human SLACK expressed in HEK293 cells by thallium flux assay; type: cell-based
Summary of the method: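 Stable monoclonal HEK293 line with WT SLACK, dye-loaded 1 h at room temperature (Thallo-AM, probenecid, masking dye, Pluronic), pH 7.3 buffer. Compound added 120 s before Tl2SO4 stimulus (2.5 mM), kinetic fluorescence imaging 120 s. Concentrations 1.5 nM–30 μM, half-log steps, ≥3 replicate wells per series.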

HEK293 [12] = test: Activation of wild-type human SLACK expressed in HEK293 cells assessed as efficacy at 30 uM by thallium flux assay relative to control; type: cell-based
[13] = Inhibition of wild-type human SLACK expressed in HEK293 cells by thallium flux assay; type: cell-based; summary of the method: as §1
[14] = target: Voltage-gated inwardly rectifying potassium channel KCNH2 (Homo sapiens, UniProt Q12809); test: Inhibition of human ERG expressed in HEK293 cells at 10 uM by thallium flux assay; type: toxicity, cell-based; conditions: hek293, 10 µM
Chain of Voltage-gated inwardly rectifying potassium channel KCNH2 (Q12809 whole entry): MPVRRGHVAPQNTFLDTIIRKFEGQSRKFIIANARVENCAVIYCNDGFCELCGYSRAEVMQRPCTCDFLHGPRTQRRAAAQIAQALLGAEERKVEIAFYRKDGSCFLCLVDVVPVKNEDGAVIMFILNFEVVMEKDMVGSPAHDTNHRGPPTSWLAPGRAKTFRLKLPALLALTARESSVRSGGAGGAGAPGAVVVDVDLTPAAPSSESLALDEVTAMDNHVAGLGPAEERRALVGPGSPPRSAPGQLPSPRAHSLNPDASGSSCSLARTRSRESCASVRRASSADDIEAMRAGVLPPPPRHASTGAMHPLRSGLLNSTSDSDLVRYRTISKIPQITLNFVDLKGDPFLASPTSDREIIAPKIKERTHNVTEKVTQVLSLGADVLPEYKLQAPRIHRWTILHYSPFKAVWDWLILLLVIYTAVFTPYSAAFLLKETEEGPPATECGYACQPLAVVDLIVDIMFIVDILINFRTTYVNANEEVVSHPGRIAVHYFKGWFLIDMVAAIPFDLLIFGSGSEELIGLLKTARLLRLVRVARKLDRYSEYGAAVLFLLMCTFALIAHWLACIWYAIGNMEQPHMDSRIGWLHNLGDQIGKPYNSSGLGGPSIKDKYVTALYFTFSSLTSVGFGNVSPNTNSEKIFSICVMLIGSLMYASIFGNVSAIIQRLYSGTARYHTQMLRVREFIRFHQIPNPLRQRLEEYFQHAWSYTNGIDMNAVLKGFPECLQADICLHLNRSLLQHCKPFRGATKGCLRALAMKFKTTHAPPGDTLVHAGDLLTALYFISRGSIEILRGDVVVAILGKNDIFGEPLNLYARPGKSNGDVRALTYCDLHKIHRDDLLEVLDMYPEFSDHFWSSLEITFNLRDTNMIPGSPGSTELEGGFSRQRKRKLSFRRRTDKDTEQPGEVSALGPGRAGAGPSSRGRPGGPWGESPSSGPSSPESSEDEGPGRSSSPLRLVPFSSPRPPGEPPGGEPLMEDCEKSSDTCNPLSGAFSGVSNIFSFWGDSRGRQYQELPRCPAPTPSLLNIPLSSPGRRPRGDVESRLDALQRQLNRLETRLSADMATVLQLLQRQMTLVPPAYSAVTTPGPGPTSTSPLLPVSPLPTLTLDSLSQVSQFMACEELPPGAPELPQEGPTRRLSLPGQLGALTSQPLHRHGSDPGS

[15] = Efflux ratio of permeability in MDCK-MDR1 cells assessed as P-glycoprotein mediated efflux; type: ADME, cell-based, Canis lupus familiaris; conditions: dog
[16] = Apparent permeability in MDCK-MDR1 cells by bidirectional permeability assay; type: ADME, cell-based, Canis lupus familiaris; conditions: dog

| SMILES | IC50 [1] | Efficacy [3] | Efficacy [4] | IC50 [5] | Fu [6] | IC50 [7] | inhibition [9] | Activity [10] | Efficacy (HEK293 [2]) | Efficacy (CHO) | Efficacy (HEK293 [8]) | also measured |
| --- | --- | --- | --- | --- | --- | --- | --- | --- | --- | --- | --- | --- |
| CCOc1ccccc1S(=O)(=O)N1CC(c2nc(-c3ccc(OC)cc3)no2)C1 |  |  |  |  |  |  |  |  |  |  |  | EC50 [11]: 7100 nM; Efficacy (HEK293 [12]): 21% |
| COc1ccc(S(=O)(=O)N2CC(c3nc(-c4ccsc4)no3)C2)cc1 |  |  |  |  |  |  |  |  |  |  |  | EC50 [11]: 3200 nM; Efficacy (HEK293 [12]; filed as activator): 51% |
| CCOc1ccccc1S(=O)(=O)N1CCC(c2nc(-c3ccc(F)cc3)no2)CC1 | 4300 nM | 35% | inactive | 1760 nM | < 0.01 | > 10000 nM | inactive | 21% | 105% | 100% | 129% |  |
| CC(C)Oc1ccccc1S(=O)(=O)N1CC(c2nc(-c3ccsc3)no2)C1 | 1100 nM | 47% | inactive | 1090 nM | < 0.01 | > 10000 nM | inactive | < 10% | 103% | 101% | 109% |  |
| Cc1ccccc1S(=O)(=O)N1CC(c2nc(-c3ccsc3)no2)C1 |  |  |  |  |  |  |  |  |  |  |  | EC50 [11]: 6100 nM; Efficacy (HEK293 [12]; filed as activator): 44% |
| CCOc1ccccc1S(=O)(=O)N1CC(c2nc(-c3ccc(F)s3)no2)C1 | 970 nM | 65% | inactive | 700 nM | 0.024 | > 10000 nM | inactive | < 10% | 105% | 100% | 103% |  |
| COc1ccccc1S(=O)(=O)N1CC(c2nc(-c3ccsc3)no2)C1 |  |  |  |  |  |  |  |  |  |  |  | EC50 [11]: 8100 nM; Efficacy (HEK293 [12]): 29% |
| Cc1ccc2cccc(S(=O)(=O)N3CC(c4nc(-c5ccc(F)cc5)no4)C3)c2n1 | 670 nM | 76% | inactive | 320 nM | < 0.01 | > 10000 nM | inactive | 26% | 99% | 100% | 72% | inhibition (INH) [14]: Not Active |
| CCOc1ccccc1S(=O)(=O)N1CC(c2nc(-c3ccsc3)no2)C1 | 820 nM | 55% | inactive | 640 nM | 0.022 | > 10000 nM | inactive | < 10% | 102% | 100% | 72% | Ratio [15]: 0.65; Papp [16]: 31.1 10^-6 cm/s |
| CCOc1ccccc1S(=O)(=O)N1CC(c2nc(-c3ccc(F)cc3Cl)no2)C1 | 2000 nM | 44% | inactive | 430 nM | 0.014 | > 10000 nM | inactive | 59% | 95% | 100% | 95% | IC50 [13]: 2100 nM |

The next lines start with results.

| IC50 [1] | Efficacy [3] | Efficacy [4] | IC50 [5] | Fu [6] | IC50 [7] | inhibition [9] | Activity [10] | SMILES | Efficacy (HEK293 [2]) | Efficacy (CHO) | Efficacy (HEK293 [8]) | also measured |
| --- | --- | --- | --- | --- | --- | --- | --- | --- | --- | --- | --- | --- |
| 1500 nM | 56% | inactive | 1580 nM | 0.014 | 5900 nM | inactive | 71% | O=S(=O)(c1cccc2cccnc12)N1CC(c2nc(-c3ccc(F)cc3)no2)C1 | 98% | 100% | 112% |  |
| 2600 nM | 55% | inactive | 1630 nM | < 0.01 | > 10000 nM | inactive | 19% | O=S(=O)(c1cccc2c1OCCC2)N1CC(c2nc(-c3ccc(F)cc3)no2)C1 | 93% | 100% | 104% |  |
| 1000 nM | 50% | inactive | 1000 nM | 0.012 | 2300 nM | inactive | 58% | CCOc1ccccc1S(=O)(=O)N1CC(c2nc(-c3ccc(F)cc3)no2)C1 | 105% | 101% | 110% | Efficacy (HEK293 [2]; tested as the 2H-labelled form): 100%; Efficacy ([3]; tested as the 2H-labelled form): 55%; Efficacy (CHO; tested as the 2H-labelled form): 101%; IC50 [13]: 3200 nM; Efficacy ([4]; tested as the 2H-labelled form): inactive; Efficacy (HEK293 [8]; tested as the 2H-labelled form): 83%; inhibition ([9]; tested as the 2H-labelled form): inactive |
| 2300 nM |  |  | 1040 nM | 0.012 | > 10000 nM |  | 63% | [2H]C([2H])([2H])C([2H])([2H])Oc1ccccc1S(=O)(=O)N1CC(c2nc(-c3ccc(F)cc3)no2)C1 |  |  |  | IC50 [13]: 5400 nM |
| 2500 nM | 27% | inactive | 1760 nM | 0.012 | > 10000 nM | inactive | 57% | O=S(=O)(c1ccccc1OCC(F)(F)F)N1CC(c2nc(-c3ccc(F)cc3)no2)C1 | 91% | 100% | 72% |  |
